# Many of the other results were omitted from the sample, so hits are more common in it than they were.
# A1 apoptosis 2 = compounds inhibiting A1, read as caspase activation; caspase activation, % (no concentration beside the values); MEF A1-2A-BIM cells, caspase-Glo luminescence, 3 h; percent of clofoctol response, DMSO zero; AID 2465; 24,000 tested, under 10 active; in the data active means caspase activation above about 5.9%; inconclusive means no clear call, values can overlap the other calls; inactive means below about 2.2%
#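 Material: A1-2A-BIM-expressing MEF cells. Buffer or medium: RPMI-1640 plus 10% FBS. Incubation: cells settled overnight, compound exposure 3 h at 37 °C, 5% CO2. Signal: Caspase-Glo 3/7 luminescence, 1 h at room temperature.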
# INS-1E rescue = preserves ATP levels in cytokine-treated INS-1E cells. INS-1E cytokine-induced death, ATP luminescence, 48 h; normalised: neutral wells 0, positive control 100. protection from cytokine-induced ATP loss, % at 10 µM. 20,000 tested, 0.1% active. AID 488910;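 active means mean replicate protection from cytokine-induced ATP loss at least 50% and at least 75% of replicates each reaching 50%; inconclusive means meets only one of the two criteria, mean or replicate share; inactive means fails both the mean and replicate share criteria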
#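 Assay system – rat INS-1E insulinoma cell line · Quantity – 8000 cells per well · Buffer or medium – RPMI without phenol red, 5% FBS · Schedule – 48 h co-treatment, 10 min post-lysis read · Technique – luminescent ATP assay (CellTiter-Glo)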
# T cruzi intra = intracellular Trypanosoma cruzi inhibition. intracellular Trypanosoma cruzi in host cells, plate reader. activity score (inhibition), % at 5.01 µM. 22,000 tested, 4.9% active; in the data active means activity score above about 55%; inconclusive means no clear call, values can overlap the other calls;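 further: parasites and compound incubated about four days before reading; 0% = median of neutral control wells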
# An asterisk follows results filed as active; ? = inconclusive; / = no result shown.
SMILES,A1 apoptosis 2,INS-1E rescue,T cruzi intra
C[C@H]1CN([C@@H](C)CO)C(=O)Cc2cc(NC(=O)Nc3ccc(C(F)(F)F)cc3)ccc2O[C@H]1CN(C)S(=O)(=O)c1ccc(F)cc1,-2,-13,31
Cc1ccc(S(=O)(=O)Nc2ccc3c(c2)CC(=O)N([C@H](C)CO)C[C@@H](C)[C@@H](CN(C)Cc2ccc(C(F)(F)F)cc2)O3)cc1,/,-10,61*
C[C@@H]1CN([C@H](C)CO)C(=O)Cc2cc(NC(=O)Nc3ccc4c(c3)OCO4)ccc2O[C@H]1CN(C)Cc1ccc(Oc2ccccc2)cc1,-1,-47,78*
C[C@@H]1CCCCO[C@H](CN(C)C(=O)C2CCCCC2)[C@@H](C)CN([C@H](C)CO)C(=O)c2cc(NC(=O)Nc3ccc(C(F)(F)F)cc3)ccc2O1,-1,-21,61*
Cc1ccc(S(=O)(=O)Nc2ccc3c(c2)CC(=O)N([C@@H](C)CO)C[C@H](C)[C@@H](CN(C)Cc2ccc(Cl)c(Cl)c2)O3)cc1,-1,-54,75*
CN(C)c1ccc(/C=N/NC(=O)CCCCCCC(=O)Nc2ccccc2O)cc1,-1,-3,10
C[C@@H]1CCCCO[C@H](CN(C)Cc2ccc(C(F)(F)F)cc2)[C@@H](C)CN([C@H](C)CO)C(=O)c2cc(NS(=O)(=O)c3cccs3)ccc2O1,/,-9,18
C[C@@H]1CCCCO[C@@H](CN(C)C(=O)Nc2ccc(C(F)(F)F)cc2)[C@@H](C)CN([C@H](C)CO)C(=O)c2cc(NS(=O)(=O)c3ccc(F)cc3)ccc2O1,0,-13,71*
Cc1ccc(S(=O)(=O)Nc2ccc3c(c2)C(=O)N([C@H](C)CO)C[C@@H](C)[C@@H](CN(C)S(=O)(=O)c2cn(C)cn2)O3)cc1,/,4,-26
COC(=O)CCCCCCC(=O)N/N=C/c1ccc(N(C)C)cc1,1,5,1
C[C@@H]1CN([C@@H](C)CO)C(=O)c2cccc(NC(=O)c3ccncc3)c2O[C@H]1CN(C)Cc1ccccc1,/,8,79*
Cc1ccc(S(=O)(=O)Nc2ccc3c(c2)CC(=O)N([C@H](C)CO)C[C@@H](C)[C@H](CN(C)Cc2ccc4c(c2)OCO4)O3)cc1,1,0,61*
O=C1O[C@H](c2ccccc2)[C@H](c2ccccc2)N2[C@H]1[C@@H](C(=O)N1CCN(c3ncccn3)CC1)[C@]1(C(=O)Nc3ccccc31)[C@H]2c1ccccc1OCCO,-1,/,/
C[C@@H]1CN([C@H](C)CO)C(=O)c2cc(NS(=O)(=O)c3ccc(Cl)cc3)ccc2O[C@H]1CN(C)Cc1ccc(C(F)(F)F)cc1,1,-32,47
COC(=O)C(CC#Cc1ccc2c(c1)[C@]1(C(=O)N2)[C@H](C(N)=O)[C@H]2C(=O)O[C@H](c3ccccc3)[C@H](c3ccccc3)N2[C@@H]1c1ccccc1OCCO)C(=O)OC,0,/,/
Cc1noc(C)c1S(=O)(=O)Nc1ccc2c(c1)C(=O)N([C@H](C)CO)C[C@H](C)[C@H](CN(C)C(=O)Nc1ccc(C(F)(F)F)cc1)OCCCC[C@@H](C)O2,/,4,58*
COc1cc2c(cc1O)C(c1cccs1)N(C)CC2 (stereo not given),0,/,/
C[C@@H]1CN([C@H](C)CO)C(=O)c2cc(NC(=O)Nc3ccc(C(F)(F)F)cc3)ccc2O[C@@H]1CN(C)Cc1ccccc1,-1,-31,14
C[C@@H]1CN([C@H](C)CO)C(=O)c2cccc(NC(=O)c3ccc(-c4nccs4)cc3)c2O[C@H]1CN(C)Cc1ccc(C(=O)Nc2ccccc2N)cc1,0,3,44
Cc1ccc(S(=O)(=O)Nc2ccc3c(c2)CC(=O)N([C@H](C)CO)C[C@@H](C)[C@H](CN(C)CC2CCCCC2)O3)cc1,-1,-6,85*
[N-]=[N+]=NCC(=O)N1CCN(c2ccccc2)CC1,1,/,/
C[C@@H]1CN([C@@H](C)CO)C(=O)c2cc(NC(=O)Nc3ccc(C(F)(F)F)cc3)ccc2O[C@H]1CN(C)S(=O)(=O)c1cccs1,0,-14,71*
CC(C)(C)OC(=O)NC1(/C=N/NC(=O)CCCCC(=O)NO)CCCC1,1,-2,9
C[C@@H]1CN([C@H](C)CO)C(=O)c2cccc(NC(=O)C3CCCCC3)c2O[C@@H]1CN(C)Cc1ccc(-c2ccccc2)cc1,/,-65,46
COc1cc(Cl)c(/C=N/NC(=O)CCCCCCC(=O)Nc2ccccc2O)c(Cl)c1OC,/,3,-12
SMILES,A1 apoptosis 2,INS-1E rescue,T cruzi intra
O=C(CCCCCCC(=O)Nc1ccccc1O)N/N=C/c1cc(Br)cc(Br)c1O,0,5,34
CC12N=C3SCC(=O)N3[C@H](c3ccccc3O1)[C@H]2CO,0,/,/
O=C(CCCCCCC(=O)Nc1ccccc1O)NN=C1CCCCCCC1,0,1,2
C[C@@H]1CCCCO[C@H](CN(C)Cc2ccc(Cl)c(Cl)c2)[C@H](C)CN([C@@H](C)CO)C(=O)c2cc(NC(=O)Nc3ccc(F)cc3)ccc2O1,-2,/,/
COc1ccc(S(=O)(=O)Nc2cccc3c2O[C@@H](CN(C)C(=O)NC2CCCCC2)[C@@H](C)CN([C@@H](C)CO)C3=O)cc1,/,-1,0
Cc1cc(C(=O)Nc2cccc3c2O[C@@H](CN(C)Cc2ccc(-c4ccccc4)cc2)[C@@H](C)CN([C@H](C)CO)C3=O)n(C)n1,-1,-20,64*
C[C@H](CO)N1C[C@H](C)[C@H](CN(C)Cc2ccc3c(c2)OCO3)Oc2ccc(NC(=O)Nc3cccc4ccccc34)cc2C1=O,-1,-19,61*
Cc1noc(C)c1S(=O)(=O)N(C)C[C@H]1Oc2ccc(NC(=O)Nc3ccc(C(F)(F)F)cc3)cc2CC(=O)N([C@H](C)CO)C[C@@H]1C,1,/,/
C[C@H](CO)N1C[C@H](C)[C@@H](CN(C)S(=O)(=O)c2cccs2)Oc2c(NC(=O)Nc3ccc(C(F)(F)F)cc3)cccc2C1=O,0,-4,-10
Cc1noc(C)c1S(=O)(=O)Nc1ccc2c(c1)C(=O)N([C@@H](C)CO)C[C@@H](C)[C@@H](CN(C)Cc1ccc(Cl)c(Cl)c1)O2,/,-4,50
C[C@@H]1CN([C@@H](C)CO)C(=O)c2cccc(NC(=O)Nc3ccc(C(F)(F)F)cc3)c2O[C@H]1CN(C)Cc1ccc(Oc2ccccc2)cc1,-1,-55,52
CC(/C=C/C(=O)NO)=C\c1cccc(OC[C@@H]2[C@H]3C[C@H]4c5[nH]c6ccccc6c5CCN4C[C@@H]3CC[C@@H]2O)c1,0,/,/
COc1ccc(NC(=O)Nc2ccc3c(c2)CC(=O)N([C@H](C)CO)C[C@@H](C)[C@@H](CN(C)Cc2ccc(Cl)c(Cl)c2)O3)cc1,2,-53,74*
C[C@H](CO)N1C[C@H](C)[C@@H](CN(C)Cc2ccc(C(=O)Nc3ccccc3N)cc2)Oc2c(NS(=O)(=O)c3ccc(Cl)cc3)cccc2C1=O,/,-15,49
C[C@@H]1CN([C@H](C)CO)C(=O)c2cccc(NC(=O)C3CCCCC3)c2O[C@H]1CN(C)Cc1ccc(C(F)(F)F)cc1,/,-54,78*
